Consider 46 compounds from ChEMBL document CHEMBL2016491, “Synthesis and structure-activity relationships of (aryloxy)quinazoline ureas as novel, potent, and selective vascular endothelial growth factor receptor-2 inhibitors” (J Med Chem, 2012).

The test system of data set [1] is HT-29. Kind of data set: Antiproliferative activity against human HT-29 cells at 10 uM after 72 hrs by MTS assay. The class given is functional. To be noted: HT-29, 72 h. Put shortly: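 Single-concentration test at 10 μM, with compound in <0.1% DMSO. Cells were plated at 3000/well in triplicate, given a 24 h pre-incubation, then treated for 72 h at 37 °C, 5% CO2. Growth inhibition (%) was read by MTS. HT29 was grown in DMEM + Glutamax-I with 10% FBS. Mean of at least three independent experiments.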
In general terms: Formazan colour is commonly taken as a measure of viable cells.

For another data set, the system named is PC-3. Kind of data set: Antiproliferative activity against human PC3 cells at 10 uM after 72 hrs by MTS assay. It counts as functional. As to conditions: PC-3, 72 h.
In data set [2] the target is Vascular endothelial growth factor receptor 2 (Homo sapiens, UniProt P35968). Kind of data set: Inhibition of recombinant human VEGFR-2 using poly(Glu4/Tyr) and [gamma32P]ATP as substrate after 1 hr by scintillation counting.
For data set [3], the system named is MCF7. Kind of data set: Antiproliferative activity against human MCF7 cells at 10 uM after 72 hrs by MTS assay. The class given is functional. To be noted: MCF7, 72 h.
A short description of data set [4]: Solubility of the compound. It counts as physicochemical.
In data set [5] the target is Epidermal growth factor receptor (Homo sapiens, UniProt P00533). Kind of data set: Inhibition of human EGFR expressed in human A431 cells using poly(Glu4/Tyr) and [gamma32P]ATP as substrate after 1 hr by scintillation counting. The arrangement: species or system A-431.
Data set [6] deals with HT-29. The data set is described as follows: Antiproliferative activity against human HT-29 cells after 72 hrs by MTS assay. As to conditions: HT-29, 72 h.
Data set [7] relates to MCF7. The data set is described as follows: Antiproliferative activity against human MCF7 cells after 72 hrs by MTS assay. To be noted: MCF7, 72 h.

Sequence of Epidermal growth factor receptor (P00533 whole entry): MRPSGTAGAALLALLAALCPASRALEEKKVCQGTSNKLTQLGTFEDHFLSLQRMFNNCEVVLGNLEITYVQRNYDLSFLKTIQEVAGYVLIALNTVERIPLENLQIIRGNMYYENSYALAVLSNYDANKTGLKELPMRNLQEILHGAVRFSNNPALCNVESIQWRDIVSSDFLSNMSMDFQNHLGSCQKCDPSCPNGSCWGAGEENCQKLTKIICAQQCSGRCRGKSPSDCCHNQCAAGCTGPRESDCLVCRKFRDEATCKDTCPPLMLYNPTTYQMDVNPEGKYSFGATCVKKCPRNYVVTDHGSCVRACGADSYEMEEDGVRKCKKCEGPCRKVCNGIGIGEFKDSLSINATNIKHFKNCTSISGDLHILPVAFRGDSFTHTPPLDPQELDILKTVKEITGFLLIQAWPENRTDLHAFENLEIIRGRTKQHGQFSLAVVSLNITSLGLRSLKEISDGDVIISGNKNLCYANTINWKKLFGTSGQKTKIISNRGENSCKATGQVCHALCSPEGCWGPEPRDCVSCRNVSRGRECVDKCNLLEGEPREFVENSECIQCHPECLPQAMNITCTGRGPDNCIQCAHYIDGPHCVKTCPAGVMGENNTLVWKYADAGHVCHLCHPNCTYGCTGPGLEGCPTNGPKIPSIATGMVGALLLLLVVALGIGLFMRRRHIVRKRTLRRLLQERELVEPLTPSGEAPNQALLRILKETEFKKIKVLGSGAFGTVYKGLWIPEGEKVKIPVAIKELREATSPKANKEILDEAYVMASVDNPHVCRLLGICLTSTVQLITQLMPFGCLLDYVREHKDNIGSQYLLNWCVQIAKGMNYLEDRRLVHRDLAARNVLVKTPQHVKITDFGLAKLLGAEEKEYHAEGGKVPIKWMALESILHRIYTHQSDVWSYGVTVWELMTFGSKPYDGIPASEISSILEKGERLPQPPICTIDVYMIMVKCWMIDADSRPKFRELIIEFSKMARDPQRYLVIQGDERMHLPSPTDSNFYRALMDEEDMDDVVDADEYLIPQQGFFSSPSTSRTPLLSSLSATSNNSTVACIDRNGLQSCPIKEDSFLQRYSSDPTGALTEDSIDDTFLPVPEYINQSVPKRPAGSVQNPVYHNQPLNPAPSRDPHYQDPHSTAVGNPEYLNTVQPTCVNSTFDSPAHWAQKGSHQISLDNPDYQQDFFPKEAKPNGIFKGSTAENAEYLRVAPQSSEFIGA
Sequence of Vascular endothelial growth factor receptor 2 (P35968 whole entry): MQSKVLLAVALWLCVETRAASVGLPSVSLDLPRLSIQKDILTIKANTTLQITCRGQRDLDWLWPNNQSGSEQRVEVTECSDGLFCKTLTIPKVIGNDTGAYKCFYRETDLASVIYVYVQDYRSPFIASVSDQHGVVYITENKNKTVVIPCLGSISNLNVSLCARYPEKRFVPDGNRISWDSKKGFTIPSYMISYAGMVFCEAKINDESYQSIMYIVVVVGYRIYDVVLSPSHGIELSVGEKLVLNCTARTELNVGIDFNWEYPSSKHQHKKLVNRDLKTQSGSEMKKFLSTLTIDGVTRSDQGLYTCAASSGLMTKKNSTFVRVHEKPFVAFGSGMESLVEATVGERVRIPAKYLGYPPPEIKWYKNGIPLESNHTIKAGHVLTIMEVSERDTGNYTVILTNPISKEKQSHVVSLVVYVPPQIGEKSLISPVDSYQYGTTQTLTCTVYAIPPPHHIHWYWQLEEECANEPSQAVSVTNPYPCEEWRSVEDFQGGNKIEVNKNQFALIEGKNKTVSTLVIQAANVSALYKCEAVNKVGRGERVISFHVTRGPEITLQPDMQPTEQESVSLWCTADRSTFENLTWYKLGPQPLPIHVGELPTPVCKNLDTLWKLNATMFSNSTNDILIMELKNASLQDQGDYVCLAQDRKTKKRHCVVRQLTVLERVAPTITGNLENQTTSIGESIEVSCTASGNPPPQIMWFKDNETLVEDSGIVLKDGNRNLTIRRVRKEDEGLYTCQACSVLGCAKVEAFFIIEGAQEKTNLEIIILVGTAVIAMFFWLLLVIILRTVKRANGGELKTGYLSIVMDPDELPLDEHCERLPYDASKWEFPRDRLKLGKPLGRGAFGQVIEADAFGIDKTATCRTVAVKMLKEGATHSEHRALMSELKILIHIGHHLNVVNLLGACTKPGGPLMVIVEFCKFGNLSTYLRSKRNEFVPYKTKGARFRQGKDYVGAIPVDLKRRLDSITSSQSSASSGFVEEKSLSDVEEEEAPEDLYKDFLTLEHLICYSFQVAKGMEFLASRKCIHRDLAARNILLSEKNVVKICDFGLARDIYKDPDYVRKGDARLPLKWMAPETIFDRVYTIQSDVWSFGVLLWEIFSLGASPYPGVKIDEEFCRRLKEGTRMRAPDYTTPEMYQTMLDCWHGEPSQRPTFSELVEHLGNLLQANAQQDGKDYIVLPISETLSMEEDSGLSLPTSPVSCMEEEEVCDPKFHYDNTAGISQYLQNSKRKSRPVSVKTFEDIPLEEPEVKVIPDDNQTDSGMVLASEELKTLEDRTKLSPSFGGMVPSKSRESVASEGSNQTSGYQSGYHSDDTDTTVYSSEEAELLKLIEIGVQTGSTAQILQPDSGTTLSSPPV

The inhibition is the share of the control response that was lost under treatment. As usually defined, the IC50 is the concentration that inhibits the measured activity by half. Regarding `COc1cc2ncnc(Oc3ccc(F)c(Cl)c3)c2cc1OC`, the inhibition at 10 µM in the data set with HT-29 [1] came to 0%; in the data set with PC-3 it was 5%; in the data set with MCF7 [3], 0%. The IC50 in data set [2] came out at 9.8 µM. The solubility entry in data set [4] is listed as “Insoluble”.

As to `CCCCNC(=O)Nc1ccc(Nc2ncnc3cc(OC)c(OC)cc23)cc1`, the values for the inhibition at 10 µM in the data set on HT-29 [1], with PC-3 and in the data set on MCF7 [3] were 16%, 14% and 26%, respectively. For the same compound, the half-inhibitory concentration (IC50) in data set [5] was more than 10 µM; in data set [2], 5.8 µM.

In turn, `COc1cccc(NC(=O)Nc2ccc(Oc3ncnc4cc(OC)c(OC)cc34)cc2)c1` had an IC50 in data set [5] of more than 10 µM. Besides, the solubility result in data set [4] was “Insoluble”.

For `CCN(CC)CCOc1cc2ncnc(Nc3ccc(NC(=O)OC)c(C)c3)c2cc1OC`, the inhibition at 10 µM was 1% in the data set on HT-29 [1], 0% in the data set with PC-3 and 0% with MCF7 [3]. In addition, the IC50 in data set [5] was more than 10 µM; in data set [2], 6.95 µM.

For the compound `CCCCNC(=O)Nc1ccc(Oc2ncnc3cc(OC)c(OC)cc23)cc1`, in data set [4], the solubility result is “Insoluble”.

Consider `CCN(CC)CCOc1cc2ncnc(Nc3ccc(F)c(Cl)c3)c2cc1OC`, for which the inhibition at 10 µM stood at 36% in the data set with PC-3 and 26% in the data set on MCF7 [3]. Also, the IC50 amounted to 9.9 µM in data set [5], 6.9 µM in data set [2] and 5.9 µM in the data set with HT-29 [6].

Consider `CCOC(=O)Nc1ccc(Nc2ncnc3cc(OC)c(OCCN(CC)CC)cc23)cc1C`, for which the inhibition at 10 µM in the data set on HT-29 [1] turned out to be 36%; with PC-3 it was 0%; with MCF7 [3] it was 0%.

Take `CCOC(=O)Nc1ccc(Oc2ncnc3cc(OC)c(OC)cc23)cc1`: the solubility entry in data set [4] is listed as “Insoluble”.

Turning to `CCN(CC)CCOc1cc2c(Nc3ccc(Br)cc3F)ncnc2cc1OC`, the inhibition at 10 µM is 35% with HT-29 [1], 0% in the data set on PC-3 and 0% in the data set with MCF7 [3]. The results for the IC50 in data set [5] and in data set [2] were 9.1 µM and 7.45 µM, respectively.

`COc1cc2ncnc(Oc3ccc(NC(=O)Nc4ccc(Br)cc4)cc3)c2cc1OC`: the solubility result in data set [4] is “Insoluble”.

For the compound `COc1cc2ncnc(Nc3ccc(Br)cc3)c2cc1OC`, the figures for the inhibition at 10 µM with HT-29 [1], in the data set on PC-3 and in the data set on MCF7 [3] were 2%, 37% and 42%, respectively. For the same compound, the IC50 was 3.6 µM in data set [5] and 0.8 µM in data set [2].

In data set [5], `COc1cc2ncnc(Oc3ccc(NC(=O)Nc4ccc5ccccc5c4)c(C)c3)c2cc1OC` showed an IC50 of more than 10 µM. Besides, in data set [4], the solubility entry is “Insoluble”.

The compound `COc1cccc(NC(=O)Nc2ccc(Nc3ncnc4cc(OC)c(OC)cc34)cc2)c1` registered an IC50 in data set [5] of more than 10 µM.

As to `COc1cc2ncnc(Oc3ccc(NC(=O)Nc4cccc(Br)c4)c(C)c3)c2cc1OC`, the inhibition at 10 µM is 36% in the data set on HT-29 [1], 25% with PC-3 and 30% in the data set on MCF7 [3]. The IC50 in data set [5] is more than 10 µM; in data set [2], 0.004 µM. In addition, the solubility result in data set [4] is “Insoluble”.

Turning to `CCCCOc1cc2c(Nc3ccc(NC(=O)OCC)c(C)c3)ncnc2cc1OCCN(CC)CC`, the inhibition at 10 µM in the data set with PC-3 and in the data set on MCF7 [3] was 0% throughout. The same compound registered an IC50 with HT-29 [6] of 5.8 µM.

The compound `CCCCOc1cc2c(Nc3ccc(NC(=O)OCC)c(Cl)c3)ncnc2cc1OCCN(CC)CC` registered an inhibition at 10 µM in the data set on PC-3 of 40%. Also, the IC50 in data set [5] turned out to be 9.15 µM; with HT-29 [6], 2.5 µM; in the data set on MCF7 [7], 7.1 µM.

Turning to `COc1cc2ncnc(Oc3ccc(NC(=O)NC4CCCCC4)cc3)c2cc1OC`, the solubility entry in data set [4] is “Insoluble”.

Regarding `CCCCOc1cc2c(Nc3ccc(NC(=O)OC)c(Cl)c3)ncnc2cc1OCCN(CC)CC`, the inhibition at 10 µM turned out to be 11% in the data set on PC-3 and 33% in the data set with MCF7 [3]. The IC50 in data set [5] is more than 10 µM; in data set [2], 7.4 µM; in the data set on HT-29 [6], 2.55 µM.

With `COc1ccc(NC(=O)Nc2cccc(Oc3ncnc4cc(OC)c(OC)cc34)c2)cc1`, the solubility result in data set [4] is given as “Insoluble”.

As for `CCNC(=O)Nc1ccc(Nc2ncnc3cc(OCCN(CC)CC)c(OC)cc23)cc1`, the inhibition at 10 µM in the data set on HT-29 [1], in the data set on PC-3 and in the data set with MCF7 [3] was 0% each time. The figures for the IC50 in data set [5] and in data set [2] were more than 10 µM and 6.6 µM, respectively.

Regarding `CCCCOC(=O)Nc1ccc(Nc2ncnc3cc(OC)c(OC)cc23)cc1C`, the values for the inhibition at 10 µM with HT-29 [1], in the data set with PC-3 and with MCF7 [3] were 13%, 4% and 33%, respectively.

In data set [5], `CCC(=O)Nc1ccc(Nc2ncnc3cc(OC)c(OC)cc23)cc1` had an IC50 of more than 10 µM.

`COC(=O)Nc1ccc(Oc2ncnc3cc(OC)c(OC)cc23)cc1`: the solubility entry in data set [4] is on record as “Insoluble”.

Regarding `COc1cc2ncnc(Oc3ccc(NC(=O)Nc4ccc(F)c(Cl)c4)cc3)c2cc1OC`, the solubility entry in data set [4] is “Insoluble”.

Take `COc1cc2ncnc(Oc3ccc(NC(=O)Nc4ccc(Br)cc4)c(C)c3)c2cc1OC`: the inhibition at 10 µM was determined as 2% in the data set on HT-29 [1], 7% in the data set on PC-3 and 3% in the data set with MCF7 [3]. For the same compound, the IC50 was more than 10 µM in data set [5] and 0.04 µM in data set [2]. Moreover, the solubility result in data set [4] was “Insoluble”.

In the case of `COc1cc2ncnc(Nc3ccccc3)c2cc1OC`, the results for the inhibition at 10 µM with HT-29 [1], in the data set on PC-3 and in the data set on MCF7 [3] were 0%, 9% and 7%, respectively. For the same compound, the IC50 in data set [5] came to 4.3 µM; in data set [2] it was 7 µM.

For the compound `COC(=O)Nc1ccc(Nc2ncnc3cc(OC)c(OC)cc23)cc1Cl`, the values for the inhibition at 10 µM in the data set on HT-29 [1], in the data set with PC-3 and in the data set on MCF7 [3] were 22%, 19% and 0%, respectively.

As to `CCN(CC)CCOc1cc2ncnc(Nc3ccc(NC(=O)OC)c(Cl)c3)c2cc1OC`, the inhibition at 10 µM in the data set with HT-29 [1] is 38%; in the data set with PC-3, 0%; with MCF7 [3], 0%. Also, the results for the IC50 in data set [5] and in data set [2] were more than 10 µM and 5.2 µM, respectively.

In the case of `COC(=O)Nc1ccc(Nc2ncnc3cc(OC)c(OC)cc23)cc1`, the values for the inhibition at 10 µM in the data set on HT-29 [1], in the data set with PC-3 and with MCF7 [3] were 10%, 2% and 27%, respectively.

In the case of `CCOC(=O)Nc1ccc(Nc2ncnc3cc(OCCN(CC)CC)c(OC)cc23)cc1C`, the figures for the inhibition at 10 µM in the data set on HT-29 [1], in the data set with PC-3 and in the data set with MCF7 [3] were 11%, 0% and 0%, respectively.

As for `COc1cc2ncnc(Oc3cccc(NC(=O)Nc4ccccc4)c3)c2cc1OC`, the solubility entry in data set [4] was “Insoluble”.

Take `CCCOC(=O)Nc1ccc(Nc2ncnc3cc(OC)c(OC)cc23)cc1C`: the inhibition at 10 µM was 18% in the data set with HT-29 [1], 6% in the data set on PC-3 and 0% in the data set on MCF7 [3].

Consider `COc1cc2ncnc(Nc3ccc(Br)cc3F)c2cc1OC`, for which the results for the inhibition at 10 µM in the data set with HT-29 [1], in the data set with PC-3 and with MCF7 [3] were 0%, 1% and 31%, respectively.

With `CCOC(=O)Nc1ccc(Nc2ncnc3cc(OCCN(CC)CC)c(OC)cc23)cc1Cl`, the inhibition at 10 µM in the data set with PC-3 and with MCF7 [3] was 0% each time. In addition, the IC50 in data set [2] came out at 3.35 µM; in the data set on HT-29 [6], 5.45 µM.

With `COc1cc2ncnc(Oc3ccc(NC(=O)Nc4ccccc4)cc3)c2cc1OC`, the inhibition at 10 µM in the data set on HT-29 [1] amounted to 10%; in the data set with PC-3, 23%; with MCF7 [3], 12%. In data set [4], the solubility entry is on record as “Insoluble”.

Turning to `COc1ccc(NC(=O)Nc2ccc(Oc3ncnc4cc(OC)c(OC)cc34)cc2)cc1`, the inhibition at 10 µM was 9% with HT-29 [1], 12% in the data set with PC-3 and 0% with MCF7 [3]. Besides, in data set [4], the solubility result is on record as “Insoluble”.

On to `CCCC(=O)Nc1ccc(Nc2ncnc3cc(OC)c(OC)cc23)cc1C`, for which the figures for the inhibition at 10 µM in the data set with HT-29 [1], with PC-3 and with MCF7 [3] were 0%, 0% and 5%, respectively. In data set [2], the IC50 amounted to 4 µM.

For `CCNC(=O)Nc1ccc(Nc2ncnc3cc(OC)c(OC)cc23)cc1`, the inhibition at 10 µM in the data set on HT-29 [1] was determined as 0%; in the data set on PC-3 it was 0%; in the data set on MCF7 [3], 6%. Also, the IC50 was more than 10 µM in data set [5] and 4.65 µM in data set [2].

In the case of `CCCCOc1cc2c(Nc3ccc(NC(=O)OC)c(C)c3)ncnc2cc1OCCN(CC)CC`, the inhibition at 10 µM in the data set on PC-3 and in the data set with MCF7 [3] was 0% throughout. In addition, the IC50 in data set [5] was more than 10 µM; in data set [2] it was 9.4 µM; in the data set on HT-29 [6], 6.15 µM.

As to `CCOC(=O)Nc1ccc(Nc2ncnc3cc(OC)c(OC)cc23)cc1`, the inhibition at 10 µM with HT-29 [1] worked out at 16%; with PC-3 it was 12%; in the data set with MCF7 [3] it was 6%.

For the compound `COc1cc2ncnc(Oc3ccc(NC(=O)Nc4ccc(F)cc4F)cc3)c2cc1OC`, the solubility entry in data set [4] is “Insoluble”.

In data set [5], `COc1cc2ncnc(Nc3ccc(NC(=O)OC(C)C)c(C)c3)c2cc1OC` registered an IC50 of 5.8 µM.

As to `COc1cc2ncnc(Oc3cccc(NC(C)=O)c3)c2cc1OC`, in data set [4], the solubility entry is reported as “Insoluble”.

Take `CCN(CC)CCOc1cc2ncnc(Nc3ccc(Br)cc3F)c2cc1OC`: the inhibition at 10 µM with PC-3 was 16%; in the data set on MCF7 [3], 10%. Also, the figures for the IC50 (in data set [5]; in data set [2]; with HT-29 [6]) were more than 10 µM, 1 µM and 7.5 µM, respectively.

Turning to `COc1cc2ncnc(Oc3ccc(NC(=O)Nc4ccc5ccccc5c4)cc3)c2cc1OC`, in data set [4], the solubility entry was “Insoluble”.

The compound `COc1cc2ncnc(Oc3ccc(NC(=O)Nc4ccc(F)c(Cl)c4)c(C)c3)c2cc1OC` gave an IC50 in data set [5] of more than 10 µM. The solubility entry in data set [4] is “Insoluble”.
